Test results from the EternaBench riboswitch data.

Test system: MS2 coat protein
Assay: apparent Kd, MS2 coat protein; higher = weaker binding; RNA-MaP array; FMN 200 µM where present
Procedure, shortened: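 The apparent Kd is reported as the median of filtered per-cluster binding-curve fits. To get these curves, designs transcribed by stalled E. coli RNA polymerase on Illumina sequencing-chip clusters were titrated with SNAP-549-labelled MS2 coat protein from 0.7 or 1.5 nM, doubling to 3 µM. Titrations were run without and then with constant ligand in 100 mM Tris-HCl pH 7.5, 80 mM KCl, 4 mM MgCl2, BSA, DTT, yeast tRNA and Tween-20, and green signal was normalised to red-channel RNA signal and control-cluster median Fmax.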

[1] = designed as: ON switch for flavin mononucleotide, no ligand
[2] = ligand present: flavin mononucleotide, designed as: ON switch for flavin mononucleotide
[3] = designed as: OFF switch for flavin mononucleotide, no ligand
[4] = ligand present: flavin mononucleotide, designed as: OFF switch for flavin mononucleotide

Sequence | apparent Kd [1] [nM] | apparent Kd [2] [nM] | apparent Kd [3] [nM] | apparent Kd [4] [nM]
GAGUUUAAGUUUGUCACUUAGAGAGAGGAUAUGGAAAACUUGACAUGAGGAUCACCCAUGUAUAAUCAGAAGGCUCGAGUACGA | 12.1 | 7.33 | – | –
CCGAUGUAAGGAUAUCGUGCAAGUUUCAAAAGAGGCUUGUGCGAGAAGGUACAUGAGGAUCACCCAUGUAGGUU | – | – | 95.4 | 345
GCGACGAAAGUCGAACGAUGUAGCAGAAGGACAUGAGGAUCACCCAUGUCAGCUGUAACAGCCAUGUAGGAUAUGCUACAUCGA | – | – | 4.26 | 5.11
CCGGAAACGGGUAGCUCACAUGAGGAUCACCCAUGUAAAACACAGGAUAUGGAUCCUAAUUGGAUCCAGAAGGGUGUGAGCUAC | 40.1 | 23.6 | – | –
UGGCCUUUAGGAUAUCGGGUCUUUAACAUGAGGAUCACCCAUGUGGCACUCUCUUGAGAACGAGAAGGAAAACCCG | – | – | 23.2 | 23.7
GGAUAGGACAGAGGAUAUACCGAUAGGAGAUACUAUCGACUAGUCCUCACAUGAGGAUCACCCAUGUAGAAGGCUGUCCUAUCG | – | – | 23.3 | 234
UUAUUAUAUGUAGGAUAUGCAUAUUAUUAUUGUGCAGAAGGACAUGAGGAUCACCCAUGUAUAUUAUUAUUAUAUAUUAUAUGU | – | – | 25.7 | 30.2
CAAUUUAUGUCAGGAUAUACAAUACAAUGAUUAGUAGAAGGGAUUAAUACAUGAGGAUCACCCAUGUCAUGUGUCAUCGUGCCC | – | – | 24 | 20.7
AUCAGCUCGUCAGGAUAUACAUCACUGCUUCGGCAGUGUGGUAAGAUCACAUGAGGAUCACCCAUGUAGAAGGGACGAGCUGAU | – | – | 13.9 | 217
UAUUUUAACUAAGGAUAUCUAUAUUAUGUUGAAACAUGAGGAUCACCCAUGUUCAUGAUAUUAUAGGAGAAGGUAGAUGAAUAA | 6.59 | 5.44 | – | –
GGCGAACAUGAGGAUCACCCAUGUCAGGAUAUCUCUCGCGUUGAAUUGAGGGUGUGUGAGAGAAGGGAUAUGUA | – | – | 49.7 | 49.9
AAAUCAGCAGGAUAUACGAUUUUAUGCUAGAUAGAGGGACCACAUGAGGAUCACCCAUGUAGAAGGGCUAGAUA | – | – | 24.6 | 26.4
ACAUACAUUCGAGGAUAUCGGUGAGAAAUCUUUCGAGAAGGCGAUUCAUGAUUUAUUAUCCUGGACAUGAGGAUCACCCAUGUA | 78.9 | 62.8 | – | –
AAAUAAAGCAGUGUAUUAAUAUAACAUGAGGAUCACCCAUGUAGAAGGCUCGAGCAAUAUGCUCGAGAGGAUAUACAACACUGC | – | – | 7.3 | 7.18
UGUACAUUAUUAAGUAAUUAGGCGAAGGAUAUAUAACAUGAGGAUCACCCAUGUACUAAGUUGAAGUAGAAGGUUGAGCAUUUC | 19 | 15.7 | – | –
AUACGGGCUAACAUGAGGAUCACCCAUGUGUUAUACUUAAUAUAGGAUAUGUUUAUACUUUUUGGGCAGAAGGAUGGCCCGUAU | 53.5 | 44.9 | – | –
AAUUAGGUCACAGGAUAUACAUCAUCCAUAGAUGUAGAAGGGUGUCAAAGUAAUAUCUGACAUGAGGAUCACCCAUGUUUCCAC | 23.3 | 9.28 | – | –
GGGACCGUACUCCUGUUGUACUCUGAGGAUAUCCGUUACGGACAUGAGGAUCACCCAUGUACGGCGGAGAAGGCAGAUCUCAUA | 6.44 | 5.26 | – | –

Sequence | apparent Kd [1] [nM] | apparent Kd [2] [nM] | apparent Kd [3] [nM] | apparent Kd [4] [nM]
AAGGUGUUAGGAUAUCGGAGUUUGAGGCAGACGGGAAUUUUCGAGAAGGAACAUGAGGAUCACCCAUGUAGUAU | – | – | 24.1 | 24.8
AUAAUGUAAGGAUAUCAGUCGACUAGCUUCGGCUAGUCGACUGAGAAGGUACAUGAGGAUCACCCAUGUGUUUC | – | – | 37.7 | 209
AGAUGACAAAGUCAUCUCGCUCUGACAUGAGGAUCACCCAUGUAGGAUAUAUUACUCAAAGAGUAAUAGAAGGACAUGUGUCUG | – | – | 36.3 | 115
CGGAACAUGAGGAUCACCCAUGUAGCUACUUAAAGGUGCUACAGAAGGGACAUUGCGCGUCAUGGUCAGGAUAUGUAGGGCUGA | 379 | 108 | – | –
GACUGCCGAGGAUAUACAUGAGGAUCACCCAUGUGCUUCAGCAUCGAAAGAUGCAUGGGUAGAAGGCGGUAGUC | – | – | 27.4 | 72
GUGCGGUGAGGAUAUACGUAGGUACAGAUCUGUGUGUUCCUACAUGAGGAUCACCCAUGUAGAAGGCAUGGCAC | – | – | 49.6 | 136
AUUGUAUGGGAAGGAUAUAGAAUAUUAUUUUAACAUGAGGAUCACCCAUGUAACCUUAUGUGUAGCUAGAAGGUCCGUUUGUUA | – | – | 308 | 409
UGGUGAUUUGUAGGAUAUGGAAAUAUAUUAUAACCAGAAGGACAUGAGGAUCACCCAUGUGAUAGAGUUUUUUUUUUUUCUCCU | – | – | 31.5 | 14.1
AACAGUACAGGAUAUACAUGAGGAUCACCCAUGUGAGAAUUAAGUGGCGAACCACAAAGUAGAAGGGUACUGGA | – | – | 59.6 | 197
UUAAUUAUGUAAGGAUAUACAUGAGGAUUUCUCGUAGAAGGUACAUUACAUGAGGAUCACCCAUGUGGGUGUCCGUAGACGCCA | 632 | 614 | – | –
GUUUUGAUAGGAUAUACAUGAGGAUCACCCAUGUCCCACCCGUUACCUAUGACCAUAUGUAGAAGGAUCGUUUG | – | – | 98.1 | 83.9
AUCAGCUCGUCAGGAUAUACGUCACUGCGUCAGCAGUGUGGCAAGAUCACAUGAGGAUCACCCAUGUAGAAGGGACGAGCUGAU | – | – | 21.2 | 399
CGACGUUGAGAGAAGGAGUAAAAUACAUGAGGAUCACCCAUGUCAGGUGCUAGGAUAUCUUCGCGUGGCAGGGUCGGCCCGUGU | 66 | 14.3 | – | –
AAUUUACAGCGAGGAUAUACAUGAGGAUCACCCAUGUAAUCAUAUGAUAUUUUUUUUGUAUGAGUGUAGAAGGCGCAAAUAAAA | – | – | 10.2 | 9.61
AAGCGACGAGGAUAUCGGUGGCUGAACAUGAGGAUCACCCAUGUGAACCGAUGGCAGUGUCGAGAAGGUGUUGAGU | – | – | 13.9 | 16.1
AGAUGGUAUAUAGGAUAUCAUGUGCAAACAUGAGGAUCACCCAUGUAGAGACGUCAGUUUAAUAAUGAGAAGGAUAUACCAUCU | 31.9 | 14.4 | – | –
AGCUAGUACCGAGGAUAUACAUACAUGAGGAUCACCCAUGUAUACAUGAACAAUUGAGACUACAUGUAGAAGGCGGUACUAGCA | 49.9 | 18.6 | – | –
GCGUGACAUGAGGAUCACCCAUGUGAGGAUAUCUGGACACUCUUUAUUUUAGAUGUCCAGAGAAGGCACAUGCU | – | – | 238 | 126
